{"source": "ChEMBL document CHEMBL1157279", "about": "“8-methyl-pyridoxatin: A novel N-hydroxy pyridone from fungus OS-F61800 that induces erythropoietin in human cells” (1999)", "key": {"Hep 3B2 [1]": {"system": "Hep 3B2", "assay": "Induction of erythropoietin gene expression in human Hep3B cells assessed as concentration resulting in five fold induction by luciferase reporter assay relative to control", "type": "functional", "method_in_brief": "(§1)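 Hep3B epo-3 cells carrying an EPO-luciferase reporter; compounds tested at 0.1 to 30 µM, in triplicate in at least three experiments. Read-out is the ratio of light units with compound to a 0.5% DMSO vehicle control. TIR5x is the concentration giving fivefold induction; TIRmax is the minimum concentration giving maximum-fold induction. 10 µM CoCl2 served as positive control.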"}, "Hep 3B2 [2]": {"system": "Hep 3B2", "assay": "Induction of erythropoietin gene expression in human Hep3B cells assessed as concentration resulting in maximum fold induction by luciferase reporter assay relative to control", "type": "functional", "method_in_brief": "as §1"}, "Hep 3B2 [3]": {"system": "Hep 3B2", "assay": "Induction of erythropoietin protein expression in human Hep3B cells assessed per ml of protein at 10 uM by ELISA relative to control", "type": "functional", "method_in_brief": "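Hep3B epo-3 cells incubated 24 h with compound at a single 10 µM; native EPO secreted into culture measured by human EPO ELISA kit, in mU/mL culture, against a 0.5% DMSO vehicle control; 10 µM CoCl2 as positive control.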"}, "[4]": {"assay": "Cytotoxicity against human Hep3B cells after 48 hrs by MTT assay", "type": "functional, Hep 3B2", "method_in_brief": "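Hep3B epo-3 cells, 48 h exposure, standard MTT assay; value is concentration giving 90% inhibition (IC90).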"}}, "note": "Active and inactive are the calls of the source. No cut-off for these calls is given here."}
{"molecule": "C=C[C@]1(C)C[C@H](C)C[C@H](C)[C@H]1c1c(OC)ccn(OC)c1=O", "values": [{"measurement": "Activity", "setting": "Hep 3B2 [1]", "value": "inactive"}, {"measurement": "Activity", "setting": "Hep 3B2 [2]", "value": "inactive"}]}
{"molecule": "Cc1cc(C2CCCCC2)n(O)c(=O)c1.NCCO", "note": "[CICLOPIROX OLAMINE]", "values": [{"measurement": "Activity", "setting": "Hep 3B2 [1]", "value": 3, "unit": "µM"}, {"measurement": "Activity", "setting": "Hep 3B2 [2]", "value": 15, "unit": "µM"}, {"measurement": "Activity", "setting": "Hep 3B2 [3]", "value": 99, "unit": "mU/mL"}, {"measurement": "IC90", "setting": "[4]", "value": "> 20", "unit": "µM"}]}
{"molecule": "C=C[C@]1(C)C[C@H](C)C[C@H](C)[C@H]1c1c(O)ccn(O)c1=O", "values": [{"measurement": "Activity", "setting": "Hep 3B2 [1]", "value": 0.3, "unit": "µM"}, {"measurement": "Activity", "setting": "Hep 3B2 [2]", "value": 0.7, "unit": "µM"}, {"measurement": "Activity", "setting": "Hep 3B2 [3]", "value": 120, "unit": "mU/mL"}, {"measurement": "IC90", "setting": "[4]", "value": "> 20", "unit": "µM"}]}
